Each structure is given as a SMILES string.

The MIC is the smallest concentration in the dilution series that meets the test's criterion for growth inhibition.

The test relates to Mycobacterium tuberculosis. The test is described as follows: Antimicrobial activity against recombinant Mycobacterium bovis BCG expressing pMV361 lux after 5 days by luciferase assay. It counts as functional. The conditions noted are these: variant bovis BCG, 120 h. The essentials: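 rBCG (pMV361 lux) in Middlebrook 7H9 broth at about 5e5 cfu/mL final inoculum. Compounds were tested at 0.1–50 µg/mL and at higher levels, with no-drug 1% DMSO growth controls. Tubes were incubated at 36 °C in ambient air. A 100 µL aliquot received 100 µL of 1 mM luciferin, and RLU were read at day 0 (within 30 min) and day 5. Inhibition was scored as a drop in luminescence.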
`COc1c(O)ccc2c1C(=O)N1CCc3cc4c(cc3C1C2)OCO4` (stereo not given): the minimum inhibitory concentration (MIC) is > 50 µg/mL.
Then `COc1c(OC(C)=O)ccc2c1C(=O)N1CCc3cc4c(cc3C1C2)OCO4` (stereo not given), with > 50 µg/mL; and `COc1ccc2c(c1OC)C(=O)N1CCc3cc4c(cc3C1C2)OCO4` (stereo not given), with > 50 µg/mL; and `COc1ccc2cc3[n+](cc2c1OC)CCc1cc2c(cc1-3)OCO2.[Cl-]` [BERBERINE CHLORIDE], with 200 µg/mL.
Consider `COc1ccc2c(c1OC)CN1CCc3cc4c(cc3[C@@H]1C2)OCO4` [CANADINE], for which the MIC is > 50 µg/mL.
